# Data reported in ChEMBL document CHEMBL1138683 (J Med Chem, 2004).
# Tests used:
# [1] = Anti convulsant activity administered intra peritoneally to mouse for toxicity at 4 hr with dose of 100 mg/kg; 1/4= No of animals exhibiting toxicity /No of animals tested; format: organism-based; parameters: dose 100 mg/kg; settings: in vivo, ip
# [2] = Anti convulsant activity administered intra peritoneally to mouse for toxicity at 4 hr with dose of 300 mg/kg; 0/2= No of animals exhibiting toxicity /No of animals tested; format: organism-based; parameters: dose 300 mg/kg; settings: in vivo, ip
# [3] = Anticonvulsant activity after oral administration of 100 mg/kg dose after 30 min in rats; ++ means 50% of the animals protected; format: organism-based; parameters: dose 100 mg/kg, route oral; settings: rat, in vivo, 0.5 h
# Outline: (§1)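 Oral dosing of rats at a single dose, compound dissolved or suspended in 0.5% methylcellulose. Protection in the MES or scMet test checked 15 min, 30 min, 1 h, 2 h and 4 h after dosing. Scored as 25/50/75/100% of animals protected (+ to ++++), – for none.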
# [4] = Toxicity after oral administration of 100 mg/kg dose in rats; + means 25% of the animals exhibit toxicity; format: organism-based; parameters: dose 100 mg/kg, route oral; settings: rat, in vivo
# Outline: (§2)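 Rats dosed orally with compound dissolved or suspended in 0.5% methylcellulose (0.04 mL per 10 g body weight). Anticonvulsant protection (MES or scMet) and toxicity scored at 15 min, 30 min, 1 h, 2 h and 4 h after dosing. Graded in steps of 25% of animals protected or showing toxicity.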
# [5] = Anti convulsant activity administered intra peritoneally to mouse for toxicity at 4 hr with dose of 30 mg/kg; 0/2= No of animals exhibiting toxicity /No of animals tested; format: organism-based; parameters: dose 30 mg/kg; settings: in vivo, ip
# [6] = Anti convulsant activity administered intra peritoneally to mouse for toxicity at 0.5 hr with dose of 30 mg/kg; 0/4= No of animals exhibiting toxicity /No of animals tested; format: organism-based; parameters: dose 30 mg/kg; settings: in vivo, ip
# [7] = Anti convulsant activity administered intra peritoneally to mouse for toxicity at 0.5 hr with dose of 100 mg/kg; 7/8= No of animals exhibiting toxicity /No of animals tested; format: organism-based; parameters: dose 100 mg/kg; settings: in vivo, ip
# [8] = Anti convulsant activity administered intra peritoneally to mouse for toxicity at 0.5 hr with dose of 300 mg/kg; 4/4= No of animals exhibiting toxicity /No of animals tested; format: organism-based; parameters: dose 300 mg/kg; settings: in vivo, ip
# Mus musculus [9] = test: Anti convulsant activity administered intra peritoneally to mouse at maximal electroshock test at 4 hr after the drug administered with dose of 30 mg/kg; 0/1= No of animals protected /No of animals tested; format: functional
# Mus musculus [10] = test: Anti convulsant activity administered intra peritoneally to mouse at maximal electroshock test at 4 hr after the drug administered with dose of 100 mg/kg; 0/3= No of animals protected /No of animals tested; format: functional
# Mus musculus [11] = test: Anti convulsant activity administered intra peritoneally to mouse at maximal electroshock test at 4 hr after the drug administered with dose of 300 mg/kg; 0/1= No of animals protected /No of animals tested; format: functional
# Mus musculus [12] = test: Anti convulsant activity administered intra peritoneally to mouse at maximal electroshock test at 0.5 h after the drug administered with dose of 30 mg/kg; 0/1= No of animals protected /No of animals tested; format: functional
# Mus musculus [13] = test: Anti convulsant activity administered intra peritoneally to mouse for subcutaneous metrazol test at 4 hr after the drug administered with dose of 30 mg/kg; 0/1= No of animals protected /No of animals tested; format: functional; settings: route intraperitoneal
# Mus musculus [14] = test: Anti convulsant activity administered intra peritoneally to mouse at maximal electroshock test at 0.5 hr after the drug administered with dose of 100 mg/kg; 0/3= No of animals protected /No of animals tested; format: functional
# Mus musculus [15] = test: Anti convulsant activity administered intra peritoneally to mouse at maximal electroshock test at 0.5 h after the drug administered with dose of 300 mg/kg; 0/1= No of animals protected /No of animals tested; format: functional
# Mus musculus [16] = test: Anti convulsant activity administered intra peritoneally to mouse for subcutaneous metrazol test at 4 hr after the drug administered with dose of 100 mg/kg; 0/1= No of animals protected /No of animals tested; format: functional
# Rattus norvegicus [17] = test: Anticonvulsant activity after oral administration of 100 mg/kg dose after 1 hr in rats; + means 25% of the animals protected; format: functional, organism-based; parameters: dose 100 mg/kg; outline: as §1
# Rattus norvegicus [18] = test: Anticonvulsant activity after oral administration of 100 mg/kg dose after 4 hr in rats; +means 25% of the animals protected; format: functional, organism-based; parameters: dose 100 mg/kg; outline: as §1
# Mus musculus [19] = test: Anti convulsant activity administered intra peritoneally to mouse for subcutaneous metrazol test at 4 hr with dose of 300 mg/kg; 0/1= No of animals protected /No of animals tested; format: functional
# Mus musculus [20] = test: Anti convulsant activity administered intra peritoneally to mouse for subcutaneous metrazol test at 0.5 hr with dose of 30 mg/kg; 0/1= No of animals protected /No of animals tested; format: functional
# Mus musculus [21] = test: Anti convulsant activity administered intra peritoneally to mouse for subcutaneous metrazol test at 0.5 hr with dose of 100 mg/kg; 0/1= No of animals protected /No of animals tested; format: functional
# Mus musculus [22] = test: Anti convulsant activity administered intra peritoneally to mouse for subcutaneous metrazol test at 0.5 h with dose of 300 mg/kg; 0/1= No of animals protected /No of animals tested; format: functional
# Rattus norvegicus [23] = test: Toxicity after oral administration of 100 mg/kg dose in rats; + means 25% of the […]; format: functional, organism-based; parameters: dose 100 mg/kg; outline: as §2
# [24] = Quantitative Anticonvulsant activity administered intraperitoneally to mouse for toxicity; settings: in vivo, ip
# Outline: (§3)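 Mice dosed intraperitoneally with compound dissolved or suspended in 0.5% methylcellulose (0.01 mL per gram body weight). […] Protective index calculated as TD50/ED50 for each seizure test.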
# [25] = Anti convulsant activity administered intra peritoneally to mouse for toxicity at 4 hr with dose of 100 mg/kg; 0/4= No of animals exhibiting toxicity /No of animals tested; format: organism-based; parameters: dose 100 mg/kg; settings: in vivo, ip
# [26] = Anti convulsant activity administered intra peritoneally to mouse for toxicity at 4 hr with dose of 300 mg/kg; 1/2= No of animals exhibiting toxicity /No of animals tested; format: organism-based; parameters: dose 300 mg/kg; settings: in vivo, ip
# [27] = Anti convulsant activity administered intra peritoneally to mouse for toxicity at 0.5 hr with dose of 100 mg/kg; 0/8= No of animals exhibiting toxicity /No of animals tested; format: organism-based; parameters: dose 100 mg/kg; settings: in vivo, ip
# Mus musculus [28] = test: Anti convulsant activity administered intra peritoneally to mouse at maximal electroshock test at 0.5 hr after the drug administered with dose of 300 mg/kg; 1/1= No of animals protected /No of animals tested; format: functional
# Rattus norvegicus [29] = test: Quantitative Anticonvulsant activity administered orally to rat for subcutaneous metrazol test; format: functional
# Outline: (§4)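 Oral dosing in rats with compound dissolved or suspended in 0.5% methylcellulose (0.04 mL per 10 g body weight). […] Protective index taken as TD50/ED50 for each test.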
# Rattus norvegicus [30] = test: Quantitative Anticonvulsant activity administered orally to rat for toxicity; format: functional; settings: po; outline: as §4
# Mus musculus [31] = test: Quantitative Anticonvulsant activity administered intraperitoneally to mouse for subcutaneous metrazol test; format: functional; outline: as §3
# Rattus norvegicus [32] = test: Anticonvulsant activity after oral administration of 30 mg/kg dose after 30 min in rats; ++ means 50% animals protected; format: functional, organism-based; parameters: dose 30 mg/kg; outline: as §1
# Mus musculus [33] = test: Quantitative Anticonvulsant activity administered intraperitoneally to mouse for protective index in subcutaneous metrazol test; format: functional; outline: as §3
# Rattus norvegicus [34] = test: Anticonvulsant activity after oral administration of 50 mg/kg dose after 30 min in rats; +++ means 75% of the animals protected; format: functional, organism-based; parameters: dose 50 mg/kg; outline: as §2
# Rattus norvegicus [35] = test: Quantitative Anticonvulsant activity administered orally to rat at maximal electro shock test; the interval in parenthesis stands for 95% confidence interval; format: functional; settings: po; outline: as §4
# Mus musculus [36] = test: Anti convulsant activity administered intra peritoneally to mouse for subcutaneous metrazol test at 4 hr with dose of 300 mg/kg; 1/1= No of animals protected /No of animals tested; format: functional
# Mus musculus [37] = test: Anti convulsant activity administered intra peritoneally to mouse for subcutaneous metrazol test at 0.5 hr with dose of 300 mg/kg; 1/1= No of animals protected /No of animals tested; format: functional
# Mus musculus [38] = test: Anti convulsant activity administered intra peritoneally to mouse for toxicity at 4 hr with dose of 30 mg/kg; 2/3= No of animals exhibiting toxicity /No of animals tested; format: functional
# Rattus norvegicus [39] = test: Anticonvulsant activity after oral administration of 30 mg/kg dose after 1 hr in rats; ++means 50% animals protected; format: functional, organism-based; parameters: dose 30 mg/kg; outline: as §1
# Rattus norvegicus [40] = test: Quantitative Anticonvulsant activity administered orally to rat for protective index in subcutaneous metrazol test; format: functional; outline: as §4
# Rattus norvegicus [41] = test: Quantitative Anticonvulsant activity administered orally to rat for protective index in maximal electro shock test;TD50/ED50; format: functional; outline: as §4
# Mus musculus [42] = test: Quantitative Anticonvulsant activity administered intraperitoneally to mouse for protective index in maximal electro shock test;TD50/ED50; format: functional; outline: as §3
# Rattus norvegicus [43] = test: Anticonvulsant activity after oral administration of 50 mg/kg dose after 15 min in rats; ++++means 100% of the animals protected; format: functional, organism-based; parameters: dose 50 mg/kg; outline: as §1
# [44] = Anti convulsant activity administered intra peritoneally to mouse for toxicity at 4 hr with dose of 100 mg/kg; 4/4= No of animals exhibiting toxicity /No of animals tested; format: organism-based; parameters: dose 100 mg/kg; settings: in vivo, ip
# [45] = Anti convulsant activity administered intra peritoneally to mouse for toxicity at 4 hr with dose of 300 mg/kg; 2/2= No of animals exhibiting toxicity /No of animals tested; format: organism-based; parameters: dose 300 mg/kg; settings: in vivo, ip
# Mus musculus [46] = test: Anti convulsant activity administered intra peritoneally to mouse at maximal electroshock test at 4 hr after the drug administered with dose of 300 mg/kg; 1/1= No of animals protected /No of animals tested; format: functional
# Mus musculus [47] = test: Anti convulsant activity administered intra peritoneally to mouse for toxicity at 4 hr with dose of 30 mg/kg; 1/3= No of animals exhibiting toxicity /No of animals tested; format: functional
# [48] = Anti convulsant activity administered intra peritoneally to mouse for toxicity at 4 hr with dose of 300 mg/kg; 1/4= No of animals exhibiting toxicity /No of animals tested; format: organism-based; parameters: dose 300 mg/kg; settings: in vivo, ip
# [49] = Anti convulsant activity administered intra peritoneally to mouse for toxicity at 0.5 hr with dose of 300 mg/kg; 2/4= No of animals exhibiting toxicity /No of animals tested; format: organism-based; parameters: dose 300 mg/kg; settings: in vivo, ip
# Rattus norvegicus [50] = test: Anticonvulsant activity after oral administration of 30 mg/kg dose after 4 hr in rats; + means 25% of the animals protected; format: functional, organism-based; parameters: dose 30 mg/kg; outline: as §1
# Mus musculus [51] = test: Anti convulsant activity administered intra peritoneally to mouse for toxicity at 4 hr with dose of 30 mg/kg; 0/3= No of animals exhibiting toxicity /No of animals tested; format: functional
Structure (SMILES),Toxicity [1],Toxicity [5],Toxicity [6],Toxicity [7],Toxicity [8],Activity (Mus musculus [9]),Activity (Mus musculus [10]),Activity (Mus musculus [11]),Activity (Mus musculus [12]),Activity (Mus musculus [13]),Activity (Mus musculus [16]),Activity (Rattus norvegicus [17]),Activity (Mus musculus [19]),Activity (Mus musculus [20]),Activity (Mus musculus [22]),Toxicity [27],Activity (Mus musculus [28]),further results
CCN(CCO)C(=O)C1C(C)(C)C1(C)C,1,0,0,7,4,0,0,0,0,0,0,25% of the animals protected,0,0,0,,,Toxicity [2]: 0; Activity [3]: 25% of the animals protected; Toxicity [4]: 25% of the animals exhibit toxicity; Activity (Mus musculus [14]): 0; Activity (Mus musculus [15]): 0; Activity (Rattus norvegicus [18]): 25% of the animals protected; Activity (Mus musculus [21]): 0; Toxicity (Rattus norvegicus [23]): 25% of the animals exhibit toxicity
CONC(=O)C1C(C)(C)C1(C)C,,0,0,,4,0,0,0,0,0,0,25% of the animals protected,,0,,0,1,TD50 [24]: 116 mg/kg; Toxicity [25]: 0; Toxicity [26]: 1; ED50 (Rattus norvegicus [29]): 35 mg/kg; ED50 (Rattus norvegicus [30]): 333 mg/kg; ED50 (Mus musculus [31]): 74 mg/kg; Activity (Rattus norvegicus [32]): 25% of the animals protected; Anticonvulsant (Mus musculus [33]): 2.2; Activity (Rattus norvegicus [34]): 25% of the animals protected; ED50 (Rattus norvegicus [35]): 108 mg/kg; Activity (Mus musculus [36]): 1; Activity (Mus musculus [37]): 1; Activity (Mus musculus [38]): 2; Activity (Rattus norvegicus [39]): 25% of the animals protected; Activity (Rattus norvegicus [40]): 9.5; Ratio (Rattus norvegicus [41]): 3.1; Ratio (Mus musculus [42]): 1.4 mg/kg; Anticonvulsant Activity (Rattus norvegicus [43]): 100% of the animals protected
CC1(C)C(C(=O)N=C(N)N)C1(C)C,,0,0,7,4,0,0,,0,0,,,,0,,,1,Toxicity [44]: 4; Toxicity [45]: 2; Activity (Mus musculus [46]): 1; Activity (Mus musculus [47]): 1
CC1(C)C(C(=O)NN)C1(C)C,1,0,0,,,0,0,,0,0,0,,0,0,0,0,1,Toxicity [48]: 1; Toxicity [49]: 2; Activity (Rattus norvegicus [50]): 25% of the animals protected; Activity (Mus musculus [51]): 0
